Shown are actives, neighbours in structure and some others; about 2.8% of the full set was active somewhere.
NPY1 pot ag: human NPY-Y1 potentiation or agonism, primary screen | P25929 | NPY-Y1 expressing cells, potentiator/agonist activation | 0.37% of 220,000 active | activation, % at 3.6 µM; in the data active = activation above about 33%, passing the limit was not always enough;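 note: cells stimulated with NPY at EC10 then isoproterenol at EC100; 0% = low agonist plus stimulus and 100% = saturating agonist plus stimulus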
Target sequence (P25929 whole entry, looked up): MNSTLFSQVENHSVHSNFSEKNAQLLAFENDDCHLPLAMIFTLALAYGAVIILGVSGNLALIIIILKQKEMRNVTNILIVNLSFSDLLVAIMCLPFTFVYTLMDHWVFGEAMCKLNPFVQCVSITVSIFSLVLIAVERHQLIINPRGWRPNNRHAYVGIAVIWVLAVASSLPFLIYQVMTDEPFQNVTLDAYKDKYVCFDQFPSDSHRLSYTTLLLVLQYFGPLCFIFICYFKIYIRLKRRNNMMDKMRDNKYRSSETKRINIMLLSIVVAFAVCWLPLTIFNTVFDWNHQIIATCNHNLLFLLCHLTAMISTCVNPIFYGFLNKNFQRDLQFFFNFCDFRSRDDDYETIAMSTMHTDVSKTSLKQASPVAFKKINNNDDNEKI
EP2 modulator: modulators of human EP2 prostaglandin E2 receptor | 0.83% of 260,000 active | P43116 | induction, % at 25 µM | EP2-expressing cells, cAMP HTRF FRET, PGE2 co-stimulation;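 active = compounds whose cAMP rise, as percent of the full-agonist control response, exceeds 60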;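 note: rat C6 glioma line stably carrying human EP2 under a CMV promoter; the protocol text gives 20 µM as final concentration; 100% = response of wells given 1 µM PGE2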
NPY-Y2 antag: antagonists of human neuropeptide Y receptor Y2. P49146. NPY-Y2 expressing cells, antagonist mode. AID 793. 0.99% of 140,000 active. inhibition, % at 2.7 µM; in the data active = inhibition above about 17%;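 note: 0% = vehicle with agonist challenge and 100% = reference antagonist with challenge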
Target sequence (P49146 whole entry, looked up): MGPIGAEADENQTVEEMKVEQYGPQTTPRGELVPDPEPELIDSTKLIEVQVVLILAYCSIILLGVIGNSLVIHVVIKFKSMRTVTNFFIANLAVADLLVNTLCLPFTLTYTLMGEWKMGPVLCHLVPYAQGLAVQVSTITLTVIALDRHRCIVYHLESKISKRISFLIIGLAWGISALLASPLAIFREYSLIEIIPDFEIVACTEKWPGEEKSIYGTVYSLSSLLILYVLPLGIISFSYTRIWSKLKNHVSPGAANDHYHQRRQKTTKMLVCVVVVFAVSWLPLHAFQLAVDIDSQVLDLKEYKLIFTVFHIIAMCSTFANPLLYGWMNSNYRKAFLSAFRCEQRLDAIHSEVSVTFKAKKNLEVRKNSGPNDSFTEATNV
EP2 antag: inhibitors of human EP2 prostaglandin E2 receptor; P43116; C6 glioma cells expressing human EP2, cAMP TR-FRET; cells stimulated with saturating PGE2; inhibition, % at 25 µM; 0.52% of 260,000 active; AID 1422;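 active = percent inhibition above 40 after rounding to a whole number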;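 note: rat C6 glioma host cells with rolipram phosphodiesterase inhibitor present; the protocol text gives 20 µM as final concentration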
NPY2 pot ag: human NPY-Y2 potentiation or agonism, primary screen | activation, % at 3.6 µM | cells expressing NPY-Y2, potentiator/agonist read-out | P49146 | 0.45% of 220,000 active; in the data active = activation above about 27%;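 note: cells stimulated with NPY near EC25 plus isoproterenol at EC100; 0% = vehicle plus submaximal agonist and 100% = vehicle plus saturating agonist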
NPY Y1 blocker: NPY-Y1 (human) receptor antagonism | AID 1040 | 1% of 200,000 active | HEK293-CNG Y1 cells, membrane potential fluorescence; NPY at EC95, then isoproterenol | inhibition, % at 3.6 µM;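 active = inhibition above the campaign mean inhibition of all tested compounds plus 3 SD, cut at about 20% in these data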;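 note: 0% = DMSO wells given NPY plus isoproterenol and 100% = isoproterenol alone without NPY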
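Test system: HEK293 cells co-expressing NPY Y1 receptor and cyclic-nucleotide gated channel; Also added: NPY (25 nM), isoproterenol (1 µM), Ro 20-1724 (25 µM); Compound dosing: one concentration, 3.6 µM, in 0.4% DMSO; Timing: dye 3 h, compound 60 min room temperature, stimulation 45 min; Technique: Membrane-potential fluorescent dye readout.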
NPY-Y1 confirm: confirmation of human NPY-Y1 receptor potentiators or agonists; shares compounds with NPY1 pot ag; cell-based NPY-Y1 potentiator/agonist assay; activation, % at 3.6 µM; 20% of 280 active; in the data active = activation above about 45%;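 note: cells challenged with NPY at its EC10 plus isoproterenol stimulus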
NPY-Y2 counter: NPY-Y2 potentiation or agonism as NPY-Y1 counter-screen; shares compounds with NPY1 pot ag; HEK293-CNG cells, membrane-potential fluorescence (FLIPR), 1536-well; activation, % at 3.6 µM; 20% of 280 active; AID 1649
NPY-Y1 ag: counter-screen for NPY-Y1 potentiators: agonists of human NPY-Y1 | activation, % at 3.6 µM | HEK293 Y1-CNGC, membrane potential fluorescence, agonist mode | shares compounds with NPY1 pot ag | 50% of 280 active;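 active = percent activation above the mean of DMSO-only control wells plus 3 SD of those wells, cut at about 18% in these data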;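 note: cells challenged with isoproterenol plus Ro 20-1724 with no NPY in test wells; Y1 agonism lowers isoproterenol-driven cAMP and reduces probe fluorescence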
NPY-Y2 ag: counter-screen for NPY-Y1 potentiators or agonists: agonists of NPY-Y2 | shares compounds with NPY1 pot ag | HEK293 Y2-CNGC, membrane potential fluorescence, agonist mode | activation, % at 3.6 µM | 67% of 280 active | AID 1698;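 active = activation above the solvent-only control wells' mean plus 3 SD, cut at about 11% in these data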;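 note: 0% = DMSO with isoproterenol and 100% = 40 nM NPY maximal response; agonism lowers cAMP so well fluorescence drops in active wells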
CNGC counter: counter-screen for NPY-Y1 potentiators or agonists: CNG channel inhibitors. 42% of 280 active. shares compounds with NPY1 pot ag. HEK293-CNG parental, isoproterenol cAMP, membrane potential fluorescence. AID 1704. inhibition, % at 3.6 µM;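 active = inhibition above the mean of stimulated solvent-only control wells plus 3 SD, cut at about 22% in these data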;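 note: 0% = isoproterenol-stimulated DMSO wells and 100% = unstimulated DMSO wells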
NPY-Y2 pot conf: human NPY-Y2 potentiation or agonism, confirmation | cell-based NPY-Y2 potentiator/agonist assay | 20% of 450 active | shares compounds with NPY2 pot ag | activation, % at 3.6 µM | AID 1539
NPY-Y1 potentiator: counter-screen for NPY-Y2 potentiators or agonists: NPY-Y1 potentiators or agonists. shares compounds with NPY2 pot ag. 20% of 450 active. Y1 HEK293-CNG cells, membrane potential fluorescence. activation, % at 3.6 µM; in the data active = activation above about 45%;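 note: cells stimulated with submaximal NPY then isoproterenol with phosphodiesterase inhibitor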
NPY-Y1 agonist 2: human NPY-Y1 agonism as NPY-Y2 potentiator counter-screen | HEK293 Y1-CNGC, membrane potential fluorescence | activation, % at 3.6 µM | shares compounds with NPY2 pot ag | 37% of 450 active;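 active = activation above the mean of DMSO-only control wells plus 3 SD, cut at about 18% in these data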;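 note: cells stimulated with 1 µM isoproterenol plus the PDE inhibitor Ro 20-1724; 0% = isoproterenol with DMSO and no NPY and 100% = 40 nM NPY; Y1 agonists lower the membrane potential dye signal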
CNGC inh: cyclic nucleotide gated channel inhibition as counter-screen; shares compounds with NPY2 pot ag; 32% of 450 active; AID 1703; inhibition, % at 3.6 µM; HEK293-CNG parental, isoproterenol cAMP, membrane potential fluorescence;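 active = inhibition above the control-well mean plus 3 SD of those wells, cut at about 22% in these data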;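 note: 0% = DMSO with isoproterenol and 100% = DMSO without isoproterenol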
Y2 agonist ctr: activates human NPY-Y2 receptor in potentiator counter-screen. shares compounds with NPY2 pot ag. HEK293 Y2/CNGC cells, membrane potential fluorescence, agonist mode. activation, % at 3.6 µM. 56% of 450 active. AID 1710;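 active = activation above the mean of solvent-only control wells plus 3 SD, cut at about 10% in these data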;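 note: cells stimulated by isoproterenol with no NPY added so direct agonism is tested; 0% = DMSO with isoproterenol alone and 100% = NPY at EC100 plus isoproterenol; agonism lowers probe fluorescence through less cAMP and CNG channel opening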
Active calls of the source: *. Cut-off read from the data, not from the text of the source, unless noted: active = activation above about 33%; inactive = the rest.

For CCN(CC)S(=O)(=O)c1cc(NC(=O)Cn2ncc(Cl)c(Cl)c2=O)ccc1C the results were NPY1 pot ag 44*, EP2 modulator -39, EP2 antag 17, NPY2 pot ag 32, NPY-Y1 confirm 36, NPY-Y2 counter 19, NPY-Y1 ag 22*, NPY-Y2 ag 18* and CNGC counter 27*.
`COc1cc(OC)cc(C(=O)Nc2ccc(NC(=O)c3ccco3)c(Cl)c2)c1` gave NPY1 pot ag 67*, EP2 modulator 3, EP2 antag 7, NPY2 pot ag -21, NPY Y1 blocker 6, NPY-Y1 confirm -16, NPY-Y2 counter -10, NPY-Y1 ag -10, NPY-Y2 ag 9 and CNGC counter -5.
For CCCC(=O)c1ccc(N2CCN(C(=O)c3ccccc3Br)CC2)c(F)c1 the results were NPY1 pot ag 34*, EP2 modulator -18, NPY-Y2 antag 5, EP2 antag 10, NPY2 pot ag 8, NPY Y1 blocker -19, NPY-Y1 confirm -27, NPY-Y2 counter 0, NPY-Y1 ag -11, NPY-Y2 ag -2 and CNGC counter -1.
Screening O=C(Nc1cc(S(=O)(=O)N2CCCCC2)ccc1Cl)c1ccccc1NS(=O)(=O)c1ccc(F)cc1 returned NPY1 pot ag -59, EP2 modulator -13, NPY-Y2 antag 3, EP2 antag 11, NPY2 pot ag 42*, NPY Y1 blocker 6, NPY-Y2 pot conf 30, NPY-Y1 potentiator 5, NPY-Y1 agonist 2 0, CNGC inh 14 and Y2 agonist ctr 19*.
COc1ccc(C(=O)NC2CCCCCC2)cc1S(=O)(=O)Nc1ccc(Br)cc1 was read as NPY1 pot ag 48*, EP2 modulator -4, NPY-Y2 antag 2, EP2 antag 7, NPY2 pot ag 26, NPY Y1 blocker -3, NPY-Y1 confirm 44*, NPY-Y2 counter 31, NPY-Y1 ag 42*, NPY-Y2 ag 31* and CNGC counter 40*.
Screening Cc1nn(C)cc1C(=O)N[C@H](Cn1nnc2ccccc21)C(C)C returned EP2 modulator 8.
`NC(=O)c1ccc(N2CCN(S(=O)(=O)c3ccccc3)CC2)c([N+](=O)[O-])c1` gave NPY1 pot ag 19, EP2 modulator -65, EP2 antag 9, NPY2 pot ag 31*, NPY Y1 blocker 7, NPY-Y2 pot conf -4, NPY-Y1 potentiator -43, NPY-Y1 agonist 2 -26, CNGC inh -10 and Y2 agonist ctr -8.
O=C(CN1CCC(O)(c2ccccc2)CC1)NC1CC1 was read as EP2 modulator 14 and EP2 antag 9.
Screening Cc1ccc2nc(SCC(=O)NCc3ccco3)c(C#N)cc2c1 returned NPY1 pot ag -16, EP2 modulator 12, NPY-Y2 antag 0, EP2 antag 15, NPY2 pot ag 4 and NPY Y1 blocker 1.
For O=C1NC(CC(=O)N2CCc3c(nc(N4CCCC4)[nH]c3=O)C2)c2ccccc21 (configuration not stated) the results were EP2 modulator -12.
`COc1ccc(OCC(O)CNC(=O)Nc2ccccc2)cc1` (configuration not stated) gave NPY1 pot ag 16, EP2 modulator -23, EP2 antag 14, NPY2 pot ag 44*, NPY-Y2 pot conf 1, NPY-Y1 potentiator 7, NPY-Y1 agonist 2 -5, CNGC inh 2 and Y2 agonist ctr 3.
For COc1ccc2c(c1)-c1c(ssc1=S)C(C)(C)N2C(=O)CSC1=NCCS1 the results were NPY1 pot ag 51, EP2 modulator 50, NPY-Y2 antag -8, EP2 antag 12, NPY2 pot ag 43*, NPY Y1 blocker -9, NPY-Y2 pot conf 26, NPY-Y1 potentiator 28, NPY-Y1 agonist 2 23*, CNGC inh 23* and Y2 agonist ctr 20*.
CCc1ccc2[nH]c(=O)c(C(c3nnnn3Cc3ccc(F)cc3)N3CCOCC3)cc2c1 (configuration not stated) was read as EP2 modulator -34 and EP2 antag 5.
Screening OC(COc1ccc2ccccc2c1)CN1CCN(c2ccc(F)cc2)CC1 (configuration not stated) returned NPY1 pot ag -12, EP2 modulator -3, NPY-Y2 antag 8, EP2 antag 6, NPY2 pot ag -7 and NPY Y1 blocker 8.
`CCC1c2ccc(C)n2CCN1C(=O)c1cc(-c2ccccn2)n[nH]1` (configuration not stated) gave EP2 modulator -36 and EP2 antag 11.
Cc1ccc2[nH]c(C)c(/C=N/Nc3nc4ccccc4s3)c2c1 was read as NPY1 pot ag 30, EP2 modulator -38, NPY-Y2 antag -5, EP2 antag 5, NPY2 pot ag 38*, NPY Y1 blocker -12, NPY-Y2 pot conf 42*, NPY-Y1 potentiator 53*, NPY-Y1 agonist 2 31*, CNGC inh 38* and Y2 agonist ctr 39*.
`O=C(c1nc2ccccc2s1)C1CCN(C(=O)CCn2ncc3ccccc32)CC1` gave EP2 modulator -74.

Bioassay records from PubChem BioAssay.
